Each structure is given as a SMILES string. In brackets after ≈: the same amount, converted by molar mass. Activity calls are given as the source filed them. No cut-off for these calls is given here.

A short description of series [1]: Solubility in water at pH 6.8. It is filed as physicochemical.
The nature of series [2]: Octanol-phosphate buffer partition coefficient, log D of the compound at pH 7.4. The format is physicochemical. The procedure, abridged:
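Compound was shaken 30 min in equal volumes of n-octanol and phosphate-buffered saline at pH 7.4, then centrifuged at 3000 rpm for 10 min. Each layer was assayed by LC/MS, and log D was taken from the partition ratio.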

In series [3] the test system is Candida albicans. Nature of the series: Antifungal activity against FLCZ-resistant Candida albicans ATCC MYA-573 assessed as concentration required to 80% growth inhibition using alamar blue staining after 18 to 72 hrs by microdilution method. It is filed as functional. The procedure, abridged:
(§1)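 Serial broth microdilution in YPD medium (1% yeast extract, 2% peptone, […]). Starting cell density (1 × 10³–1 × 10⁴ cells/mL) and incubation time (18–72 h) were set per strain by growth speed. MIC-1 is the lowest drug concentration giving 80% growth inhibition relative to the drug-free control.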
On the technique in general: Resazurin is reduced to fluorescent resorufin, in cell work by metabolically active cells.

The subject of series [4] is Pichia kudriavzevii. Nature of the series: Antifungal activity against Candida krusei ATCC 44507 assessed as concentration required to 80% growth inhibition using alamar blue staining after 18 to 72 hrs by microdilution method. It is filed as functional. In short, it runs like this:
(§2)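 Serial dilution in YPD medium (1% yeast extract, 2% peptone, […]), incubated at 37 °C. Inoculum was 1×10³–1×10⁴ cells/mL and incubation 18–72 h, both chosen per strain. MIC-1 is the lowest concentration giving 80% inhibition relative to a drug-free control.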

Series [5] has as its system Nakaseomyces glabratus. Nature of the series: Antifungal activity against Candida glabrata ATCC 48435 assessed as concentration required to 80% growth inhibition using alamar blue staining after 18 to 72 hrs by microdilution method. The format is functional. In short, it runs like this: as §2
In series [6] the test system is Candida albicans. Put plainly: Antifungal activity against FLCZ-susceptible Candida albicans ATCC 90028 assessed as concentration required to 80% growth inhibition using alamar blue staining after 18 to 72 hrs by microdilution method. The format is functional. In short, it runs like this:
as §1

Series [7] deals with Candida tropicalis. Nature of the series: Antifungal activity against Candida tropicalis ATCC 44508 assessed as concentration required to 80% growth inhibition using alamar blue staining after 18 to 72 hrs by microdilution method. The format is functional. The note with it: read-out: MIC. In short, it runs like this: as §2
Series [8] concerns Candida albicans. Put plainly: Antifungal activity against Candida albicans ATCC 24433 assessed as concentration required to 50% growth inhibition using alamar blue staining after 18 to 72 hrs by microdilution method. It is filed as functional. The procedure, abridged:
(§3)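 Serial broth microdilution in RPMI 1640 with 0.165 M MOPS. Inoculum was 1×10³–1×10⁴ cells/mL and incubation ran 18–72 h, both set per strain by growth rate, at 30 °C. MIC-2 is the lowest drug concentration giving 50% growth inhibition versus a drug-free control.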

Series [9] deals with Pichia kudriavzevii. Nature of the series: Antifungal activity against Candida krusei ATCC 44507 assessed as concentration required to 50% growth inhibition using alamar blue staining after 18 to 72 hrs by microdilution method. The format is functional. In short, it runs like this: as §3
In series [10] the test system is Nakaseomyces glabratus. Nature of the series: Antifungal activity against Candida glabrata ATCC 48435 assessed as concentration required to 50% growth inhibition using alamar blue staining after 18 to 72 hrs by microdilution method. The format is functional. In short, it runs like this:
as §3

Series [11] deals with Candida tropicalis. Put plainly: Antifungal activity against Candida tropicalis IAM 4965 assessed as concentration required to 50% growth inhibition using alamar blue staining after 18 to 72 hrs by microdilution method. The format is functional. The procedure, abridged: as §3
The subject of series [12] is Saccharomyces cerevisiae. Nature of the series: Antifungal activity against Saccharomyces cerevisiae YPH500 assessed as concentration required to 50% growth inhibition using alamar blue staining after 18 to 72 hrs by microdilution method. The format is functional. The procedure, abridged: as §3
Series [13] in a line: Metabolic stability in human liver microsomes at 1 uM after 30 mins. The format is ADME, Microsome. The note with it: read-out: Stability. In short, it runs like this: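 Compound was preincubated with human liver microsomes (0.5 mg/mL protein) in sodium phosphate buffer pH 7.4 for 20 min at 37 °C. NADPH started the reaction, and MeOH stopped it after 30 min. Samples were centrifuged at 4 °C, and parent loss was quantified by LC/MS/MS.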
(In general: Liver microsomes are a subcellular fraction often used to study metabolism.)

The test system of series [14] is Candida albicans. Put plainly: Antifungal activity against FLCZ-susceptible Candida albicans ATCC 90028 assessed as reduction of beta-1,6-glucan level after 3 hrs by [14C]-glucose incorporation assay. It is filed as functional, organism-based. In short, it runs like this: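 Exponentially growing cells suspended in RPMI 1640 to absorbance ~0.7 at 595 nm; drug and [14C]-glucose added, incubated 30 °C with occasional shaking. After 3 h, cells heated in 3% NaOH at 80 °C for 1 h; mannan taken from supernatant by Fehling's reaction; insoluble residue digested with Zymolyase 100T overnight; radioactivity per fraction measured. Tested 0.016–4 µg/mL.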

Series [15] deals with Candida albicans. Put plainly: Antifungal activity against FLCZ-susceptible Candida albicans ATCC 90028 assessed as reduction of beta-1,3-glucan level up to 4 ug/ml after 3 hrs by [14C]-glucose incorporation assay. The format is functional, organism-based. In short, it runs like this:
(§4)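 Exponentially growing cells were suspended in RPMI 1640 to about 0.7 A595, then drug (0–4 µg/mL) and [14C]-glucose were added. Incubation was 3 h at 30 °C with occasional shaking. Cells were heated in 3% NaOH at 80 °C for 1 h. Mannan was taken from the supernatant by Fehling's reaction, and the insoluble residue was digested overnight with Zymolyase 100T. β-1,3-glucan counts were obtained as glucan minus β-1,6-glucan.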

Series [16] has as its system Candida albicans. Put plainly: Antifungal activity against FLCZ-susceptible Candida albicans ATCC 90028 assessed as reduction of mannan level up to 4 ug/ml after 3 hrs by [14C]-glucose incorporation assay. The format is functional, organism-based. The procedure, abridged:
as §4

The test system of series [17] is Candida albicans. Put plainly: Antifungal activity against FLCZ-susceptible Candida albicans ATCC 90028 assessed as reduction of chitin level up to 4 ug/ml after 3 hrs by [14C]-glucose incorporation assay. The format is functional, organism-based. The procedure, abridged:
as §4

A word on the solubility: it is how much of the substance goes into solution per volume. The logD is lipophilicity at a set pH, counting ionised and neutral species. A high value points to a more lipophilic compound. By MIC is commonly meant the least concentration at which growth counts as inhibited. For `Cc1c(-c2ccccc2)c(N2CC[C@H](N(C)C)C2)c2oc(C3CC3)nc2c1C#N`, the solubility in [1] amounted to 10 µg/mL (≈ 25.9 µM). Moreover, in [2], the log distribution coefficient (logD) was determined as 3.9. Besides, the minimum inhibitory concentration (MIC) was determined as 0.063 µg/mL (≈ 0.163 µM) in series [3]; 0.125 µg/mL (≈ 0.323 µM) in series [4]; 0.032 µg/mL (≈ 0.0828 µM) in series [5]; 0.063 µg/mL (≈ 0.163 µM) in series [6]; 0.032 µg/mL (≈ 0.0828 µM) in [7].

Consider `Cc1c(-c2ccccc2)c(N2CC[C@H](N(C)C)C2)c2[nH]c(C(C)(C)C)nc2c1C#N`, for which the minimal inhibitory concentration (MIC) was 4 µg/mL (≈ 9.96 µM) in series [8]; > 16 µg/mL in [9]; 0.5 µg/mL (≈ 1.25 µM) in series [10]; 2 µg/mL (≈ 4.98 µM) in [11]; 0.5 µg/mL (≈ 1.25 µM) in series [12]. In series [1], this molecule gave a solubility of 8 µg/mL (≈ 19.9 µM). This molecule also showed a logD in series [2] of 4.7. Further, the remaining at 0.5 h, 1 µM in series [13] came out at 21%.

As to `CN(C)[C@H]1CCN(c2c(-c3ccccc3)cc(C#N)c3nc(C(C)(C)C)oc23)C1`, the minimal inhibitory concentration (MIC) in series [8] came out at 16 µg/mL (≈ 41.2 µM); in [9], 16 µg/mL (≈ 41.2 µM); in [10] it was 0.25 µg/mL (≈ 0.643 µM); in series [11], 0.5 µg/mL (≈ 1.29 µM); in series [12], 0.25 µg/mL (≈ 0.643 µM). In series [1], this molecule gave a solubility of 16 µg/mL (≈ 41.2 µM). For the same molecule, the logD in [2] is 3.8. For the same molecule, the remaining at 0.5 h, 1 µM in series [13] was 8%.

Regarding `Cc1c(-c2ccccc2)c(N2CC[C@H](N(C)C)C2)n2nc(C(C)(C)C)nc2c1C#N`, the minimum inhibitory concentration (MIC) in series [8] was > 4 µg/mL; in series [3], 0.5 µg/mL (≈ 1.24 µM); in [4] it was 8 µg/mL (≈ 19.9 µM); in series [9] it was > 4 µg/mL; in series [10], 0.063 µg/mL (≈ 0.157 µM); in series [11], 0.25 µg/mL (≈ 0.621 µM). Moreover, the minimal inhibitory concentration (MIC) in series [12] turned out to be 0.063 µg/mL (≈ 0.157 µM); in series [5], 0.125 µg/mL (≈ 0.311 µM); in series [6], 0.25 µg/mL (≈ 0.621 µM); in series [7], 0.125 µg/mL (≈ 0.311 µM). Moreover, the remaining at 0.5 h, 1 µM in series [13] worked out at 9%.

With `CN[C@H]1CCN(c2c(-c3ccccc3)c(C)c(C#N)c3nc(C(C)(C)C)oc23)C1.Cl`, the MIC was 16 µg/mL in [8]; 0.25 µg/mL in [3]; > 4 µg/mL in series [4]; > 16 µg/mL in series [9]; 0.125 µg/mL in series [10]; 0.25 µg/mL in series [11]. Further, the MIC turned out to be 0.125 µg/mL in series [12], 0.125 µg/mL in [5], 0.25 µg/mL in [6] and 0.063 µg/mL in series [7]. The concentration in solution in [1] (solubility) was 120 µg/mL. The molecule also came in with a logD in series [2] of 3.4. Also, in [13], the remaining at 0.5 h, 1 µM is 54%. In series [14], the Activity entry is “Dose-dependent effect”. For the same molecule, the outcome in series [15], in [16] and in series [17] was inactive.

In turn, `Cc1nc2c(C#N)c(C)c(-c3ccccc3)c(N3CC[C@H](N(C)C)C3)c2o1` returned a solubility in series [1] of 120 µg/mL (≈ 333 µM). The molecule further had a logD in series [2] of 3.3. For the same molecule, the MIC in series [3] worked out at 2 µg/mL (≈ 5.55 µM); in [4], 4 µg/mL (≈ 11.1 µM); in [5], 0.25 µg/mL (≈ 0.694 µM); in series [6] it was 2 µg/mL (≈ 5.55 µM); in [7] it was 0.25 µg/mL (≈ 0.694 µM).

In the case of `CN(C)[C@H]1CCN(c2c(-c3ccccc3)c3c(c4nc(C5CC5)oc24)C(=O)OC3)C1`, the solubility in series [1] is 310 µg/mL (≈ 768 µM). Also, the pH-dependent lipophilicity (logD) in series [2] worked out at 2.6. For the same molecule, the MIC in [3] is 1 µg/mL (≈ 2.48 µM); in series [4] it was 2 µg/mL (≈ 4.96 µM); in [5], 0.25 µg/mL (≈ 0.62 µM); in series [6] it was 1 µg/mL (≈ 2.48 µM); in [7], 0.25 µg/mL (≈ 0.62 µM).

As for `Cc1c(-c2ccccc2)c(N2CC[C@H](N(C)C)C2)n2c(nc3ccccc32)c1C#N`, the MIC in [8] was > 4 µg/mL; in series [9], 0.125 µg/mL (≈ 0.316 µM); in [10], 0.063 µg/mL (≈ 0.159 µM); in series [11], 0.25 µg/mL (≈ 0.632 µM); in [12] it was 0.004 µg/mL (≈ 0.0101 µM). Also, the solubility in series [1] was found to be 5 µg/mL (≈ 12.6 µM).
